Results pooled from the literature.
Each line is one published result; the experiments were not run side by side.
Organism: Mycobacterium tuberculosis
Read-out: microbial growth

| SMILES | technique | strain | time | MIC |
| --- | --- | --- | --- | --- |
| COc1cccc2c1C(=O)c1c(O)c3c(c(O)c1C2=O)C[C@@](O)(C(=O)CO)C[C@@H]3O[C@H]1C[C@H](N)[C@H](O)[C@H](C)O1 | resazurin | H37RV |  | 5 µM |
| CC[C@@H](CO)NCCN[C@@H](CC)CO |  | H37RV | 14 days | 0.78 µg/mL |
| O=C1c2cccc(O)c2C(=O)c2c(O)cc(CO)cc21 | resazurin | H37RV |  | > 320 µM |
| CO[C@H]1/C=C/O[C@@]2(C)Oc3c(C)c(O)c4c(O)c(c(/C=N/N5CCN(C)CC5)c(O)c4c3C2=O)NC(=O)/C(C)=C\C=C\[C@H](C)[C@H](O)[C@@H](C)[C@@H](O)[C@@H](C)[C@H](OC(C)=O)[C@@H]1C |  | H37RV | 14 days | 0.17 µg/mL |
| CCN1CCc2c(sc(N)c2C(=O)NC23CC4CC(CC(C4)C2)C3)C1 | resazurin | H37RV |  | > 200 µM |
| CO[C@H]1/C=C/O[C@@]2(C)Oc3c(C)c(O)c4c(O)c(c(/C=N/N5CCN(C)CC5)c(O)c4c3C2=O)NC(=O)/C(C)=C\C=C\[C@H](C)[C@H](O)[C@@H](C)[C@@H](O)[C@@H](C)[C@H](OC(C)=O)[C@@H]1C | resazurin | ATCC35801 ERDMAN | 7 days | 0.05 µg/mL |
| CCOC(=O)c1c(NC(=O)c2cc(C(F)(F)F)cc(C(F)(F)F)c2)sc2c1CCN(C(=O)OC(C)(C)C)C2 | resazurin | H37RV |  | < 100 µM |
| O=C(O)c1cc(O)c2c(c1)C(=O)c1cccc(O)c1C2=O | resazurin | H37RV |  | > 320 µM |
| CCOC(=O)c1c(NC(=O)c2cc(C(F)(F)F)cc(C(F)(F)F)c2)sc2c1CCN(CC)C2 | resazurin | H37RV |  | > 200 µM |
| CC[C@@H](CO)NCCN[C@@H](CC)CO |  | H37RV | 7 days | 0.8 µg/mL |
